Compound activity: PubChem, The Scripps Research Institute Molecular Screening Center
Tn6 DDE FP: inhibitors of Tn6 peptide binding to fibrin DD(E), primary screen, biochemical, fluorescence polarization, human fibrin, Tn6 probe; Fibrinogen beta chain (Homo sapiens), P02675; Fibrin DD(E) TRITC-Tn6 fluorescence polarization displacement; inhibition, % at 8.3 µM; 0.21% of 370,000 active; AID 720509, 2013;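 active = inhibition above a per-campaign cutoff: mean of compounds within control limits plus 3 SD, cut at about 15% in these data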;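 also: 0% = median of all compound wells on the plate and 100% = blocking peptide control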
DDE Tn7 FP inh: inhibitors of Tn7 peptide binding to fibrin DD(E), primary screen, biochemical, fluorescence polarization, human fibrin, Tn7 probe; Fibrinogen beta chain (Homo sapiens), P02675; FP displacement of FITC-Tn7 peptide from fibrin DD(E); 0% = median of compound wells per plate; inhibition, % at 8.3 µM; 0.13% of 370,000 active; AID 720508, 2013;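 active = inhibition above the mean of compounds falling within the control limits plus 3 SD of them, cut at about 14% in these data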;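 also: 0% = plate median of compound wells and 100% = 10 µM Aha-Tn7 peptide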
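Measure: % inhibition scaled between sample-field median and high-control FP; Test system: human fibrin DD(E); Quantity: 2 µM final DD(E) protein; Doses: one dose, 8.3 µM nominal; Schedule: compound with protein 10 min, then 3 h after probe, room temperature; Detection: fluorescence polarization; Medium: Tris buffer with calcium and detergent, pH 7.8.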
TCR CD3 inh: inhibitors of human TCR-CD3 interaction, primary screen, biochemical, fluorescence, TAMRA-labeled TCR probe. AID 651800, 2012. 0.37% of 360,000 active. inhibition, % at 9.4 µM. T-cell receptor (TCR);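 also: recombinant mutant TCR 2C K166C tagged with TAMRA read by polarization; 0% = receptor in buffer alone and 100% = receptor with positive control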
HTRA1 inh: HTRA1 serine protease inhibitors, primary screen, biochemical, fluorescence polarization, HTS | 0.5% of 340,000 active | inhibition, % at 5.96 µM | AID 504803, 2011 | recombinant HTRA1, FP-rhodamine activity-based probe; in the data active = inhibition above about 36%;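 also: 0% = enzyme with DMSO and 100% = wells lacking enzyme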
SIAE inh: human SIAE inhibitors, primary screen, biochemical, fluorescence polarization, FP-Rh probe, 1536-well HTS; Sialate O-acetylesterase (Homo sapiens), Q9HAT2; SIAE FP-Rh probe binding; inhibition, % at 9.66 µM; 0.69% of 370,000 active;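 active = inhibition above a cutoff: mean of compounds within the control limits plus 3 SD of those, cut at about 17% in these data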;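 also: 0% = plate median of compound wells and 100% = probe without SIAE protein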
Target sequence (Q9HAT2 whole entry, looked up): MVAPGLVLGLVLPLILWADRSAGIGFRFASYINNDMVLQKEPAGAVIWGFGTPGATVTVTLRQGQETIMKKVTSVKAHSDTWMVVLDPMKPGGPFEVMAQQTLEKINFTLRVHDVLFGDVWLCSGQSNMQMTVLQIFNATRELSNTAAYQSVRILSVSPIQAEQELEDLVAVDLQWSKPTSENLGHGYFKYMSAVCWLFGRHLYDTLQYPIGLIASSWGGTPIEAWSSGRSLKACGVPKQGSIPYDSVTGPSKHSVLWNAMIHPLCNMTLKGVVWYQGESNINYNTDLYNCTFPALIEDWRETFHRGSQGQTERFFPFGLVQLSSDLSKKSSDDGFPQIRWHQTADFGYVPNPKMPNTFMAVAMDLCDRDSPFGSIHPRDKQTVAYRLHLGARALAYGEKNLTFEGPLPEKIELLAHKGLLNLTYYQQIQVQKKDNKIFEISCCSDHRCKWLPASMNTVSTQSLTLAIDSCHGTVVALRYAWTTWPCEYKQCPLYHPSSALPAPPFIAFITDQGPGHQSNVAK
mABHD4 FP: ABHD4 inhibitors, primary screen, biochemical, fluorescence polarization, mouse; (Lyso)-N-acylphosphatidylethanolamine lipase (Mus musculus), Q8VD66; purified mABHD4, FP-Rh probe fluorescence polarization; inhibition, % at 8.92 µM; 0.54% of 370,000 active; AID 720543, 2013;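 active = inhibition exceeding the mean over every tested compound plus 3 SD, cut at about 30% in these data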;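 also: 0% = plate median of compound wells and 100% = S159A mutant with DMSO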
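Assay system: wild-type mouse ABHD4 protein; compound: single nominal dose of 8.92 µM, 0.89% DMSO final; schedule: 45 min + 60 min at 25 °C; measured by: FP readout, ex 525 nm / em 598 nm; evaluation: % inhibition of FP-Rh probe binding versus controls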
HTRA1 inh conf: HTRA1 protease inhibitors, retest, confirmation, biochemical, fluorescence polarization. shares compounds with HTRA1 inh. recombinant HTRA1, FP-rhodamine activity-based probe. inhibition, % at 5.96 µM. 66% of 1,600 active. AID 540248, 2011;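 active = mean inhibition over three repeats above a set limit taken from the earlier primary screen, cut at about 37% in these data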;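 also: 0% = HTRA1 with DMSO and 100% = wells lacking HTRA1; inhibitors block probe binding so polarization drops and inhibition rises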
BSA TAMRA ctr: compounds interfering with TAMRA-BSA probe, counter-screen for TCR-CD3 interaction inhibitor project, biochemical, fluorescence, TAMRA-labeled BSA. AID 652035, 2013. 10% of 1,200 active. inhibition, % at 9.4 µM. TAMRA-labeled BSA probe fluorescence counterscreen. shares compounds with TCR CD3 inh; in the data active = inhibition above about 23%;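 also: 0% = buffer low control and 100% = reference high control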
TCR-CD3 conf: TCR-CD3 interaction inhibitors, retest, confirmation, biochemical, fluorescence, TAMRA-labeled TCR probe; TAMRA-labeled TCR probe fluorescence binding assay; inhibition, % at 9.4 µM; shares compounds with TCR CD3 inh; 48% of 1,200 active
mABHD4 conf: ABHD4 inhibitors, retest, confirmation, biochemical, fluorescence polarization, mouse; purified mABHD4, FP-Rh probe fluorescence polarization; shares compounds with mABHD4 FP; AID 720658, 2013; 55% of 1,800 active; inhibition, % at 8.92 µM;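 active = mean inhibition across replicates above the hit cutoff set in the primary screen, cut at about 30% in these data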;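 also: 0% = wild-type ABHD4 with DMSO and 100% = catalytically dead S159A mutant with DMSO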
Active calls of the source: *; · = no result shown; + = active, no number. A selection: hits, their analogues and other compounds. The true share with any hit is near 1.8%. Rule as the data show it, unless noted: active = inhibition above about 19%; inactive = the rest.

SMILES	Tn6 DDE FP	DDE Tn7 FP inh	TCR CD3 inh	HTRA1 inh	SIAE inh	mABHD4 FP	HTRA1 inh conf	mABHD4 conf	others
Cc1ccc2c(c1)c1ccc3c(c1n2C)C(=O)C=CC3=O	-5	-7	0	40*	-9	68*	62*	85*
COC(=O)c1ccccc1NCc1cc(=O)oc2cc(O)c(O)cc12	1	4	15	65*	5	40*	46*	31*
Cc1ccc(O)c(N=Cc2cc(Cc3ccccc3)cc([N+](=O)[O-])c2O)c1	-7	-6	5	58*	-6	35*	61*	16
O=[N+]([O-])c1ccc(Cl)c2c1C1C=CCC1C(c1ccccn1)N2 (configuration not stated)	-8	-11	3	60*	12	43*	43*	74*
COc1ccc(-c2nnc(SCc3c(F)cccc3F)n2N)cc1	-3	0	·	·	-4	4	·	·
COc1cc(C2Nc3c(F)cccc3C3C=CCC32)cc(Br)c1OC (configuration not stated)	-1	-2	1	-4	4	5	·	·
O=C(c1cc(O)c(O)c([N+](=O)[O-])c1)c1ccccc1F	-3	6	-2	48*	14	37*	63*	32*
C[C@@H](NC(=O)/C(C#N)=C/c1ccc(O)c(O)c1)c1ccccc1	5	6	3	68*	11	54*	91*	28
COc1ccc(C=C(C#N)C(=O)c2ccccc2)cc1	4	-6	-7	·	-5	-57	·	·
CC(C)C[C@H]1COc2ccc(Cl)cc2S(=O)(=O)N1Cc1cn(Cc2ccc(C(F)(F)F)cc2)nn1	6	-4	·	·	-3	4	·	·
Cc1nc2ccc(-c3nc4ccc(N)cc4[nH]3)cc2[nH]1	-1	8	-13	6	6	8	·	·
O=S1(=O)CC2c3ccc(F)cc3CN2CN1Cc1ccc(F)cc1 (configuration not stated)	9	3	·	·	-4	-6	·	·
O=c1[nH]cnc2ccc([N+](=O)[O-])cc12	3	0	-3	3	5	9	·	·
CCn1c(Cc2cccs2)nnc1SCC(=O)Nc1ccccc1-c1ccccc1	5	-3	·	·	-3	3	·	·
COC(=O)[C@]12C[C@H](CC(=O)N3CCN(C(=O)c4ccco4)CC3)C(=O)N(Cc3ccco3)C1=C[C@H](C(C)C)O[C@@H]2C1CC1	-6	4	·	·	2	-11	·	·
CC(=O)N1[C@H](Cc2ccccc2)C=C[C@]1(C)C(=O)NCCN1CCOCC1	-6	-3	-5	-11	-2	-9	·	·
CCNc1ccccc(C(=O)/C=C/c2ccc3c(c2)OCO3)c1=O	5	-1	7	36*	16	41*	19	22
CCCn1nc([N+](=O)[O-])c(C(C#N)c2nc3ccccc3s2)c(Cl)c1=O (configuration not stated)	5	0	-2	76*	7	78*	72*	98*
CC1=NN(c2ccc(C)cc2)C(=O)/C1=C/c1ccc(-c2cc([N+](=O)[O-])ccc2O)o1	-7	-9	-4	46*	13	31*	53*	53*
Oc1cc(O)cc(/C=C/c2ccc(O)c(O)c2)c1	-2	0	14	38*	2	32*	36*	27
Cc1ccc(/C=N/Nc2cccc3cccnc23)c(O)c1	3	-1	0	29	14	21	·	·
CCN(CC)c1ccc(/C=N/Nc2ccc(C)cc2)c(O)c1	11	-8	4	42*	13	31*	20	31*
Cc1[nH][nH]c(=O)c1N=Nc1ccccc1Cl	1	2	-2	4	-1	-4	·	·
COCCCNc1c2c3c(cccc3[nH]c1=O)C(=O)c1ccccc1-2	86*	6	172*	126*	-6	109*	120*	178*	BSA TAMRA ctr=+;TCR-CD3 conf=185*
CN(C)c1ccc(N/C=C/C(=O)c2ccccc2)cc1	-4	3	8	54*	1	46*	5	-15
SMILES	Tn6 DDE FP	DDE Tn7 FP inh	TCR CD3 inh	HTRA1 inh	SIAE inh	mABHD4 FP	HTRA1 inh conf	mABHD4 conf	others
O=S(=O)(c1ccc(Br)cc1Cl)N1CCN(CCO)CC1	0	10	2	1	5	1	·	·
O=CN1CCN(C(C(=O)NC2CCCCC2)c2cc3c(cc2[N+](=O)[O-])OCO3)CC1 (configuration not stated)	6	1	2	6	2	4	·	·
O=C(O)C(Cc1ccccc1)N1C(=O)/C(=C/C=C/c2ccco2)SC1=S (configuration not stated)	2	-2	16	37*	11	42*	15	-67
CC1OC(Nc2cccc3ccccc23)C(O)C(O)C1O (configuration not stated)	-9	10	-3	43*	1	36*	12	1
N#C/C(=C/c1ccc(O)c(O)c1)C(=O)NCc1ccc(Cl)cc1	4	0	4	81*	5	51*	87*	37*
Brc1ccc(N/N=C(/N=Nc2nn[nH]n2)c2ccccc2)cc1	-1	5	-2	62*	17*	91*	88*	104*
COC(=O)c1sc(NC(=O)COc2ccc(OC)cc2)nc1C	-2	-5	3	3	-11	6	·	·
